Experimental data reported in ChEMBL document CHEMBL1926610, “Design and synthesis of pyridone inhibitors of non-nucleoside reverse transcriptase” (Bioorg Med Chem Lett, 2011).

Assays:
[1] = Inhibition of Human immunodeficiency virus wild type reverse transcriptase by SPA assay
Summary of the method: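 Wild-type HIV RT enzyme inhibition measured in a standard SPA assay. Values are geometric mean of at least two determinations.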

[2] = target: Human immunodeficiency virus type 1 reverse transcriptase (Human immunodeficiency virus 1, UniProt Q72547, K103N); assay: Inhibition of Human immunodeficiency virus reverse transcriptase K103N mutant by SPA assay
Summary of the method: (§1)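 Scintillation proximity assay (SPA) of mutant RT enzyme inhibition. Values are geometric means of at least two determinations.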

[3] = target: Human immunodeficiency virus type 1 reverse transcriptase (Human immunodeficiency virus 1, UniProt Q72547, Y181C); assay: Inhibition of Human immunodeficiency virus reverse transcriptase Y181C mutant by SPA assay; summary of the method: as §1
[4] = tested on: Human immunodeficiency virus; assay: Antiviral activity against Human immunodeficiency virus expressing wild type RT infected in human MT4 cells by p24 antigen assay in the presence of 10% FBS; type: functional; conditions: Human immunodeficiency virus 1, MT4; read-out: CIC95
Summary of the method: (§2)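 CIC95 = concentration at which spread of virus is inhibited by >95% in MT-4 human T-lymphoid cells in RPMI 1640 medium containing either 10% FBS or 50% normal human serum (to assess protein binding). Geometric mean of at least 2 determinations.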

[5] = tested on: Human immunodeficiency virus; assay: Antiviral activity against Human immunodeficiency virus expressing RT K103N mutant infected in human MT4 cells by p24 antigen assay in the presence of 10% FBS; type: functional; conditions: Human immunodeficiency virus 1, MT4; read-out: CIC95
Summary of the method: (§3)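 Spread assay in MT-4 human T-lymphoid cells in RPMI 1640 with 10% FBS. CIC95 is the concentration inhibiting viral spread by >95%, reported as the geometric mean of at least 2 determinations. Cytotoxicity was checked up to 8.3 μM.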

[6] = tested on: Human immunodeficiency virus; assay: Antiviral activity against Human immunodeficiency virus expressing RT Y181C mutant infected in human MT4 cells by p24 antigen assay in the presence of 10% FBS; type: functional; conditions: Human immunodeficiency virus 1, MT4; read-out: CIC95; summary of the method: as §3
[7] = tested on: Human immunodeficiency virus; assay: Antiviral activity against Human immunodeficiency virus expressing RT K103N/Y181C double mutant infected in human MT4 cells by p24 antigen assay in the presence of 10% FBS; type: functional; conditions: Human immunodeficiency virus 1, MT4; read-out: CIC95; summary of the method: as §3
[8] = tested on: Human immunodeficiency virus; assay: Antiviral activity against Human immunodeficiency virus expressing wild type RT infected in human MT4 cells by p24 antigen assay in the presence of 50% normal human serum; type: functional; conditions: Human immunodeficiency virus 1, MT4; read-out: CIC95; summary of the method: as §2
[9] = tested on: MT4; assay: Cytotoxicity against human MT4 cells up to 8.3 uM; type: cell-based
Summary of the method: (§4)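 Cytotoxicity in MT-4 human T-lymphoid cells run alongside the cell culture antiviral assay (RPMI 1640, 10% FBS or 50% NHS), tested up to the assay upper limit of 8.3 μM.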

[10] = Volume of distribution in Sprague-Dawley rat at 10 mg/kg, po and 2 mg/kg, iv; type: ADME, organism-based; conditions: in vivo
Summary of the method: (§5)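 Sprague Dawley rats given iv dose 2 mpk as a DMSO solution via indwelling jugular vein cannula, and p.o. dose 10 mpk as aqueous methylcellulose (methocel) suspension. Plasma levels by LC-MS; absolute oral bioavailability from comparison of mean plasma AUC. Average of at least 2 rats.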

[11] = Plasma clearance in Sprague-Dawley rat at 10 mg/kg, po and 2 mg/kg, iv; type: ADME, organism-based; summary of the method: as §5
[12] = Half life in Sprague-Dawley rat at 10 mg/kg, po and 2 mg/kg, iv; type: ADME, organism-based; conditions: in vivo; summary of the method: as §5
[13] = Oral bioavailability in Sprague-Dawley rat at 10 mg/kg; type: ADME, organism-based; conditions: in vivo; summary of the method: as §5
[14] = tested on: Rattus norvegicus; assay: Dose normalized AUC in Sprague-Dawley rat at 10 mg/kg, po; type: ADME, organism-based; parameters: dose 10 mg/kg, route oral; conditions: in vivo; summary of the method: as §5
[15] = tested on: MT4; assay: Cytotoxicity against human MT4 cells; type: cell-based; summary of the method: as §4
[16] = tested on: Human immunodeficiency virus; assay: Antiviral activity against Human immunodeficiency virus expressing RT K103N mutant infected in human MT4 cells by p24 antigen assay in the presence of 50% normal human serum; type: functional; conditions: Human immunodeficiency virus 1, MT4; read-out: CIC95
Summary of the method: (§6)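 MT-4 human T-lymphoid cells were kept in RPMI 1640 containing 50% normal human serum to assess protein binding. Readout is CIC95, the concentration blocking >95% of virus spread. Values are geometric means of at least 2 determinations.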

[17] = tested on: Human immunodeficiency virus; assay: Antiviral activity against Human immunodeficiency virus expressing RT Y181C mutant infected in human MT4 cells by p24 antigen assay in the presence of 50% normal human serum; type: functional; conditions: Human immunodeficiency virus 1, MT4; read-out: CIC95; summary of the method: as §6
[18] = tested on: Human immunodeficiency virus; assay: Antiviral activity against Human immunodeficiency virus expressing RT K103N/Y181C double mutant infected in human MT4 cells by p24 antigen assay in the presence of 50% normal human serum; type: functional; conditions: Human immunodeficiency virus 1, MT4; read-out: CIC95; summary of the method: as §6
[19] = Plasma protein binding in human; type: ADME, cell-free; conditions: read-out: PPB (converted)
[20] = tested on: Human immunodeficiency virus; assay: Antiviral activity against Human immunodeficiency virus expressing RT K103N/Y181C double mutant infected in human MT4 cells by p24 antigen assay in the presence of 10% FBS relative to MK-4965; type: functional
[21] = tested on: Human immunodeficiency virus; assay: Antiviral activity against Human immunodeficiency virus expressing wild type RT infected in human MT4 cells by p24 antigen assay in the presence of 50% normal human serum relative to MK-4965; type: functional
[22] = tested on: Human immunodeficiency virus; assay: Antiviral activity against Human immunodeficiency virus expressing wild type RT infected in human MT4 cells by p24 antigen assay in the presence of 50% normal human serum relative to TMC-278; type: functional
[23] = tested on: Human immunodeficiency virus; assay: Antiviral activity against Human immunodeficiency virus expressing wild type RT infected in human MT4 cells by p24 antigen assay in the presence of 50% normal human serum relative to UK-453061; type: functional
[24] = Volume of distribution in Sprague-Dawley rat at 1 mg/kg, iv; type: ADME, organism-based; parameters: dose 1 mg/kg, route intravenous; conditions: in vivo
Summary of the method: (§7)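 Sprague Dawley rats dosed iv at 1 mpk in DMSO via indwelling jugular vein cannula, no oral arm. Plasma concentrations by LC-MS.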

[25] = Plasma clearance in Sprague-Dawley rat at 1 mg/kg, iv; type: ADME, organism-based; parameters: dose 1 mg/kg, route intravenous; summary of the method: as §7
[26] = Half life in Sprague-Dawley rat at 1 mg/kg, iv; type: ADME, organism-based; parameters: dose 1 mg/kg, route intravenous; conditions: in vivo; summary of the method: as §7

| SMILES | Ki [1] | Ki [2] | Ki [3] | IC95 [4] | IC95 [5] | IC95 [6] | IC95 [7] | IC95 [8] | Activity [9] | Vd [10] | clearance [11] | half-life [12] | bioavailability [13] | AUC/dose [14] | Activity [15] | IC95 [16] | IC95 [17] | IC95 [18] | fraction unbound [19] | further results |
| --- | --- | --- | --- | --- | --- | --- | --- | --- | --- | --- | --- | --- | --- | --- | --- | --- | --- | --- | --- | --- |
| N#Cc1cc(Cl)cc(Oc2c(Cl)ccn(Cc3n[nH]c4nc(N)ccc34)c2=O)c1 | 0.0013 µM | 0.0021 µM | 0.0018 µM | 0.0019 µM | 0.0071 µM | 0.063 µM | 0.03 µM | 0.011 µM | Non-toxic | 0.8 L/kg | 0.72 L/h/kg | 1.4 h | 6% | 0.15 µM·h |  |  |  |  |  |  |
| CCc1nn(CCO)c(CC)c1Oc1cc(C#N)cc(C#N)c1 [LERSIVIRINE] |  |  |  |  |  |  |  | 0.04 µM |  |  |  |  |  |  | Non-toxic | 0.07 µM | 0.068 µM | 0.1 µM | 0.49 |  |
| N#Cc1cc(Cl)cc(Oc2c(Cl)ccn(Cc3n[nH]c4ncccc34)c2=O)c1 | 0.00077 µM | 0.0015 µM | 0.001 µM | 0.0024 µM | 0.0029 µM | 0.0078 µM | 0.007 µM | 0.0077 µM | Non-toxic | 2 L/kg | 0.72 L/h/kg | 4 h | 57% | 1.6 µM·h | Non-toxic | 0.012 µM | 0.02 µM | 0.069 µM | 0.033 | fold change (FC) [20]: 10; fold change (FC) [21]: 4; fold change (FC) [22]: 4; fold change (FC) [23]: 4 |
| Cc1ccn(Cc2n[nH]c3ncccc23)c(=O)c1Oc1cc(Cl)cc(C#N)c1 | 0.0025 µM | 0.0037 µM | 0.0031 µM | 0.0036 µM | 0.01 µM |  | 0.031 µM | 0.012 µM | Non-toxic | 3.7 L/kg | 0.66 L/h/kg |  | 8.5% | 0.31 µM·h |  |  |  |  |  |  |
| N#Cc1cc(Cl)cc(Oc2c(Cl)c(Cl)cn(Cc3n[nH]c4ncccc34)c2=O)c1 | 0.001 µM | 0.0016 µM | 0.0013 µM | 0.0046 µM | 0.011 µM | 0.015 µM | 0.031 µM | 0.015 µM | Non-toxic | 27 L/kg | 1.62 L/h/kg | 19 h | 0% | 0 µM·h |  |  |  |  |  |  |
| Cc1ccn(CCc2n[nH]c3ncccc23)c(=O)c1Oc1cc(Cl)cc(C#N)c1 | 0.025 µM | 0.058 µM | 0.051 µM | 0.248 µM | 0.447 µM |  |  | 0.611 µM | Non-toxic |  |  |  |  |  |  |  |  |  |  | Vd [24]: 0.6 L/kg; clearance [25]: 1.86 L/h/kg; half-life [26]: 0.75 h |
| N#Cc1cc(Cl)cc(Oc2cc(OCc3n[nH]c4nc(N)ccc34)ccc2Cl)c1 | 0.0002 µM |  |  | 0.005 µM | 0.012 µM | 0.027 µM | 0.073 µM | 0.026 µM | Non-toxic |  |  |  |  |  | Non-toxic | 0.054 µM | 0.175 µM | 0.589 µM | 0.035 |  |
| Cc1cc(/C=C/C#N)cc(C)c1Nc1ccnc(Nc2ccc(C#N)cc2)n1 [RILPIVIRINE] |  |  |  |  |  |  |  | 0.036 µM |  |  |  |  |  |  | Non-toxic | 0.046 µM | 0.104 µM | 0.311 µM | 0.003 |  |
| N#Cc1cc(Cl)cc(Oc2cc(Cc3n[nH]c4ncccc34)ccc2Cl)c1 | 0.00024 µM | 0.00048 µM | 0.00051 µM | 0.022 µM | 0.211 µM |  |  |  |  |  |  |  |  |  |  |  |  |  |  |  |
